According to ChEMBL document CHEMBL2040707, “Fluorinated amino-derivatives of the sesquiterpene lactone, parthenolide, as (19)f NMR probes in deuterium-free environments” (2011):

Each compound was assayed on HL-60 (assay: Antiproliferative activity against human HL60 cells after 72 hrs by MTT assay). Conditions: HL-60, 72 h.
Type: functional
How it was run: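 HL-60 cells from ATCC grown in phenol red-free RPMI-1640 with 10% FBS at 37 °C, 5% CO2. Seeded 5,000 cells/well, treated at ten concentrations in quadruplicate (final 0.5% DMSO; vehicle control 0.5% DMSO). After 72 h, MTT (2.5 mg/mL solution) added for 4 h, formazan dissolved in acidic isopropanol/Triton for 16 h, A570 read. GI50 set relative to a Day 0 density plate; 95% CI given.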

Compared with `C/C1=C/CC[C@@]2(C)O[C@@H]2[C@H]2OC(=O)[C@@H](CN3CCCC(F)(F)C3)[C@@H]2CC1`, `C/C1=C/CC[C@@]2(C)O[C@@H]2[C@H]2OC(=O)[C@@H](CN3CCC(F)(F)C3)[C@@H]2CC1` is 2-fold lower in GI50: 16900 nM for the first, 8320 nM for the second.

`C=C1C(=O)O[C@@H]2C3O[C@]3(C)CC/C=C(\C)CC[C@@H]12` (stereo partly specified) and `C/C1=C/CC[C@@]2(C)O[C@@H]2[C@H]2OC(=O)[C@@H](CN3CCCC3)[C@@H]2CC1` are within 1.5-fold of each other in GI50: 520 nM for the first, 750 nM for the second.

First: C/C1=C/CC[C@@]2(C)O[C@@H]2[C@H]2OC(=O)[C@@H](CN3CC[C@@H](F)C3)[C@@H]2CC1
Second: C/C1=C/CC[C@@]2(C)O[C@@H]2[C@H]2OC(=O)[C@@H](CN3CC[C@H](F)C3)[C@@H]2CC1
The GI50 of the first is 43-fold lower: 580 nM for the first, 24700 nM for the second.

First: C/C1=C\CC[C@@]2(C)O[C@@H]2[C@H]2OC(=O)[C@@H](CN3CCC(F)(F)CC3)[C@@H]2CC1
Second: C/C1=C/CC[C@@]2(C)O[C@@H]2[C@H]2OC(=O)[C@@H](CN3CCC(F)CC3)[C@@H]2CC1
The GI50 of the first is 2.6-fold lower: 690 nM for the first, 1770 nM for the second.

`C/C1=C/CC[C@@]2(C)O[C@@H]2[C@H]2OC(=O)[C@@H](CN3CCCC(F)C3)[C@@H]2CC1` (stereo partly specified) and `C/C1=C/CC[C@@]2(C)O[C@@H]2[C@H]2OC(=O)[C@@H](CN3CCCC(C(F)(F)F)C3)[C@@H]2CC1` (stereo partly specified) are within 1.5-fold of each other in GI50: 1130 nM for the first, 1690 nM for the second.

`C/C1=C/CC[C@@]2(C)O[C@@H]2[C@H]2OC(=O)[C@@H](CN3CCCCC3)[C@@H]2CC1` and `C/C1=C/CC[C@@]2(C)O[C@@H]2[C@H]2OC(=O)[C@@H](CN3CCC(C(F)(F)F)CC3)[C@@H]2CC1` are within 1.5-fold of each other in GI50: 840 nM for the first, 1000 nM for the second.

`C=C1C(=O)O[C@@H]2C3O[C@]3(C)CC/C=C(\C)CC[C@@H]12` (stereo partly specified) and `C/C1=C/CC[C@@]2(C)O[C@@H]2[C@H]2OC(=O)[C@@H](CN3CCCC3)[C@@H]2CC1` are within 1.5-fold of each other in TGI: 1.36 µM for the first, 1.74 µM for the second.

Going from `C/C1=C/CC[C@@]2(C)O[C@@H]2[C@H]2OC(=O)[C@@H](CN3CC[C@@H](F)C3)[C@@H]2CC1` to `C/C1=C/CC[C@@]2(C)O[C@@H]2[C@H]2OC(=O)[C@@H](CN3CC[C@H](F)C3)[C@@H]2CC1`, the TGI rises from 1.18 µM to 46.2 µM (39-fold).

Compared with `C/C1=C\CC[C@@]2(C)O[C@@H]2[C@H]2OC(=O)[C@@H](CN3CCC(F)(F)CC3)[C@@H]2CC1`, `C/C1=C/CC[C@@]2(C)O[C@@H]2[C@H]2OC(=O)[C@@H](CN3CCC(F)(F)C3)[C@@H]2CC1` is 3.3-fold higher in TGI: 5.58 µM for the first, 18.3 µM for the second.

Going from `C/C1=C/CC[C@@]2(C)O[C@@H]2[C@H]2OC(=O)[C@@H](CN3CCCC(F)C3)[C@@H]2CC1` (stereo partly specified) to `C/C1=C/CC[C@@]2(C)O[C@@H]2[C@H]2OC(=O)[C@@H](CN3CCC(F)CC3)[C@@H]2CC1`, the TGI falls from 12.2 µM to 5.7 µM (2.1-fold).

First: C/C1=C/CC[C@@]2(C)O[C@@H]2[C@H]2OC(=O)[C@@H](CN3CCCCC3)[C@@H]2CC1
Second: C/C1=C/CC[C@@]2(C)O[C@@H]2[C@H]2OC(=O)[C@@H](CN3CCC(C(F)(F)F)CC3)[C@@H]2CC1
The TGI of the first is 1.9-fold higher: 3.99 µM for the first, 2.14 µM for the second.

In the case of `C/C1=C/CC[C@@]2(C)O[C@@H]2[C@H]2OC(=O)[C@@H](CN3CCCC(C(F)(F)F)C3)[C@@H]2CC1` (stereo partly specified), the TGI is reported as 7.29 µM.

Compared with `C/C1=C/CC[C@@]2(C)O[C@@H]2[C@H]2OC(=O)[C@@H](CN3CC[C@@H](F)C3)[C@@H]2CC1`, `C/C1=C/CC[C@@]2(C)O[C@@H]2[C@H]2OC(=O)[C@@H](CN3CCC(F)CC3)[C@@H]2CC1` is 4.9-fold higher in LC50 (concentration killing 50% of cells): 1.66 µM for the first, 8.07 µM for the second.

`C/C1=C\CC[C@@]2(C)O[C@@H]2[C@H]2OC(=O)[C@@H](CN3CCC(F)(F)CC3)[C@@H]2CC1` and `C/C1=C/CC[C@@]2(C)O[C@@H]2[C@H]2OC(=O)[C@@H](CN3CCC(F)(F)C3)[C@@H]2CC1` are within 1.5-fold of each other in LC50 (concentration killing 50% of cells): 17.7 µM for the first, 23.8 µM for the second.

First: C/C1=C/CC[C@@]2(C)O[C@@H]2[C@H]2OC(=O)[C@@H](CN3CCCCC3)[C@@H]2CC1
Second: C/C1=C/CC[C@@]2(C)O[C@@H]2[C@H]2OC(=O)[C@@H](CN3CCCC3)[C@@H]2CC1
The LC50 (concentration killing 50% of cells) of the first is 4-fold higher: 10.1 µM for the first, 2.54 µM for the second.

Going from `C/C1=C/CC[C@@]2(C)O[C@@H]2[C@H]2OC(=O)[C@@H](CN3CCC(C(F)(F)F)CC3)[C@@H]2CC1` to `C/C1=C/CC[C@@]2(C)O[C@@H]2[C@H]2OC(=O)[C@@H](CN3CCCC(C(F)(F)F)C3)[C@@H]2CC1` (stereo partly specified), the LC50 (concentration killing 50% of cells) rises from 3.11 µM to 21.3 µM (6.8-fold).
